Measured values: ChEMBL document CHEMBL4138095, “Thiosemicarbazones and 4-thiazolidinones indole-based derivatives: Synthesis, evaluation of antiproliferative activity, cell death mechanisms and topoisomerase inhibition assay” (Eur J Med Chem, 2017)
The source made the active and inactive calls. No cut-off for these calls is given here.

Key:
NCI-H460 = assay: Growth inhibition of human NCI-H460 cells after 48 hrs by sulforhodamine B dye-based spectrophotometric assay; assay type: functional; conditions: NCI-H460, 48 h
786-0 = assay: Growth inhibition of human 786-0 cells after 48 hrs by sulforhodamine B dye-based spectrophotometric assay; assay type: functional; conditions: 786-0, 48 h
OVCAR-3 = assay: Growth inhibition of human OVCAR3 cells after 48 hrs by sulforhodamine B dye-based spectrophotometric assay; assay type: functional; conditions: OVCAR-3, 48 h
U-251 = assay: Growth inhibition of human U251 cells after 48 hrs by sulforhodamine B dye-based spectrophotometric assay; assay type: functional; conditions: U-251, 48 h
MCF7 = assay: Growth inhibition of human MCF7 cells after 48 hrs by sulforhodamine B dye-based spectrophotometric assay; assay type: functional; conditions: MCF7, 48 h
HT-29 [1] = assay: Growth inhibition of human HT-29 cells after 48 hrs by sulforhodamine B dye-based spectrophotometric assay; assay type: functional; conditions: HT-29, 48 h
K562 = assay: Growth inhibition of human K562 cells after 48 hrs by sulforhodamine B dye-based spectrophotometric assay; assay type: functional; conditions: K562, 48 h
[2] = Growth inhibition of human HaCaT cells after 48 hrs by sulforhodamine B dye-based spectrophotometric assay; assay type: cell-based
NCI/ADR-RES = assay: Growth inhibition of human NCI-ADR-RES cells after 48 hrs by sulforhodamine B dye-based spectrophotometric assay; assay type: functional
[3] = biological target: DNA topoisomerase 2-alpha (Homo sapiens) (UniProt P11388); assay: Inhibition of recombinant human topoisomerase-2alpha assessed as reducton in relaxation of supercoiled pUC19 DNA at 50 to 100 uM after 30 mins by ethidium bromide staining-based gel electrophoresis assay
Sequence of DNA topoisomerase 2-alpha (Homo sapiens) (P11388 whole entry): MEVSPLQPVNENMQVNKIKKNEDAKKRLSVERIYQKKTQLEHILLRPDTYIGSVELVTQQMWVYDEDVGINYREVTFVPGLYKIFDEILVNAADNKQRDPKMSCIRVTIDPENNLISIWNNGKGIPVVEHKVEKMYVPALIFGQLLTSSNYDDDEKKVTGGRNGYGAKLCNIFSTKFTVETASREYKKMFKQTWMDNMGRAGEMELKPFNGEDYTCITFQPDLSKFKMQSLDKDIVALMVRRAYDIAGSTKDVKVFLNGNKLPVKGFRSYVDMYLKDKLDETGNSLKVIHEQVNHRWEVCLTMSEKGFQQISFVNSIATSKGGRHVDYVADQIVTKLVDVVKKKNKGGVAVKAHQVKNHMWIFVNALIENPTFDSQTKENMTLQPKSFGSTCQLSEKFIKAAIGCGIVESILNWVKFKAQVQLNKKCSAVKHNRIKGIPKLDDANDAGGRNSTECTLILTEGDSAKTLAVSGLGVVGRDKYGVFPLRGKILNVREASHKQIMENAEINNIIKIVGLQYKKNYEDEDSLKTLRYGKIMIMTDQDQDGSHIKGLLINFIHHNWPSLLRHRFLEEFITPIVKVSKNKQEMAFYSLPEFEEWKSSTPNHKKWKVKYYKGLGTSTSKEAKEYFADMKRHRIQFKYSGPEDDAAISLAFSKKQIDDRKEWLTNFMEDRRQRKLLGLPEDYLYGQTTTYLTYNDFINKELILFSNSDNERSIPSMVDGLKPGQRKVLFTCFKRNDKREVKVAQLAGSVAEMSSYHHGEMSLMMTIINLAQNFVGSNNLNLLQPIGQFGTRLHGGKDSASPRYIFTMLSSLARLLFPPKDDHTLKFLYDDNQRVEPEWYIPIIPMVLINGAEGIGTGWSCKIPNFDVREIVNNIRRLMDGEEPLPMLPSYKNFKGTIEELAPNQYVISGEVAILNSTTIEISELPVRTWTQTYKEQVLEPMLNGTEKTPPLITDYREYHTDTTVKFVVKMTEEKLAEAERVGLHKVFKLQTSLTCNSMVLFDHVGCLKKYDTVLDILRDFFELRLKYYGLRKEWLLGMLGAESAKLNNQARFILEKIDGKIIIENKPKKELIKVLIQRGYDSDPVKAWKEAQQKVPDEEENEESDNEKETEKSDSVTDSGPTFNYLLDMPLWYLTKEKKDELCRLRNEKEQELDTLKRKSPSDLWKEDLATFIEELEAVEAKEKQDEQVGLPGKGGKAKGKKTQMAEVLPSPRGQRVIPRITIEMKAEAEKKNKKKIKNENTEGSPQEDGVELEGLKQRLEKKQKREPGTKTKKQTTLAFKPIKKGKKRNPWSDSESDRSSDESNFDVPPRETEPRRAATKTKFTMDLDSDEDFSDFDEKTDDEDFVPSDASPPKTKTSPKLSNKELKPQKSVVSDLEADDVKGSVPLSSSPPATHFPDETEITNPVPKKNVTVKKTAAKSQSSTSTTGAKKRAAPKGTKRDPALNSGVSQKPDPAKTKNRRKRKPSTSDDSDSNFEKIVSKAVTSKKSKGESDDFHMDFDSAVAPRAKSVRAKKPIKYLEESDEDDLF
How it was run: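 Supercoiled pUC19 (100 ng) with 4 units recombinant human topo IIα (p170) in relaxation buffer, ± compound at 50 or 100 µM or m-AMSA control, 30 min at 37 °C; stopped with 1% SDS, proteinase K digested; products resolved by agarose gel, ethidium bromide stained, imaged under UV.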

HT-29 [4] = assay: Cell cycle arrest in human HT-29 cells assessed as accumulation at G2/M phase at 10 uM after 24 hrs by propidium iodide staining-based flow cytometric method (reference value: 32.5 +/- 2.3%); assay type: functional
HT-29 [5] = assay: Cell cycle arrest in human HT-29 cells assessed as accumulation at G1 phase at 5 uM after 24 hrs by propidium iodide staining-based flow cytometric method (reference value: 46.1 +/- 2.1%); assay type: functional
HT-29 [6] = assay: Cell cycle arrest in human HT-29 cells assessed as accumulation at sub-G1 phase at 30 uM after 24 hrs by propidium iodide staining-based flow cytometric method (reference value: 3.5 +/- 0.7%); assay type: functional
HT-29 [7] = assay: Induction of apoptosis in human HT-29 cells assessed as increase in cell subpopulation with phosphatidylserine externalization at 5 uM after 24 hrs by annexin-V-PE/7-AAD staining-based flow cytometry; assay type: functional
How it was run: (§1)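 HT-29 seeded 2×10^5 cells/well, 24 h; treated 24 h at 5–50 μM (vehicle DMSO 0.1%); trypsinized, 1×10^5 cells in PBS plus binding buffer with annexin-V-PE and 7-AAD, 20 min dark, room temperature; 5000 events per experiment by flow cytometry; mean ± SE, two independent experiments in triplicate; ANOVA/Tukey.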

HT-29 [8] = assay: Cell cycle arrest in human HT-29 cells assessed as accumulation at G2/M phase at 5 uM after 24 hrs by propidium iodide staining-based flow cytometric method (reference value: 32.5 +/- 2.3%); assay type: functional
HT-29 [9] = assay: Cell cycle arrest in human HT-29 cells assessed as accumulation at sub-G1 phase at 5 uM after 24 hrs by propidium iodide staining-based flow cytometric method (reference value: 3.5 +/- 0.7%); assay type: functional
Calf thymus DNA [10] = assay: Binding affinity to calf thymus DNA at 15 uM by fluorescence spectra analysis; assay type: nucleic-acid assay; conditions: Bos taurus
How it was run: (§2)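 Fluorescence of 15 μM ligand in 0.01 M Tris, pH 7.6, 25 °C, 1 cm quartz cuvette; excitation 335 nm, emission 435 nm (spectra 370–700 nm); ctDNA (0–100 μM) added stepwise into the cell; quenching analysed by Stern-Volmer plot to give Ksv.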

HT-29 [11] = assay: Cell cycle arrest in human HT-29 cells assessed as accumulation at S phase at 5 uM after 24 hrs by propidium iodide staining-based flow cytometric method (reference value: 17.2 +/- 1.2%); assay type: functional
HT-29 [12] = assay: Cell cycle arrest in human HT-29 cells assessed as accumulation at G1 phase at 10 uM after 24 hrs by propidium iodide staining-based flow cytometric method (reference value: 46.1 +/- 2.1%); assay type: functional
Calf thymus DNA [13] = assay: Binding affinity to calf thymus DNA assessed as hyperchromicity after 10 mins by UV-visible absorption assay; assay type: nucleic-acid assay; conditions: Bos taurus
How it was run: (§3)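 ctDNA in Tris-HCl (0.01 M, pH 7.6), sonicated 5 min; concentration from ε260 6600 M⁻¹ cm⁻¹, as base-pair equivalents. Ligand from 1 mM DMSO stock diluted in buffer (10–80 μM), titrated with increasing ctDNA, stirred 10 min at room temperature, UV-vis read in 1 cm quartz cuvette; hyperchromicity with 100 µM ctDNA versus free ligand; Kb by curve fitting.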

Calf thymus DNA [14] = assay: Binding affinity to calf thymus DNA assessed as maximum absorption peak at 10 to 80 uM after 10 mins by UV-visible absorption assay (reference value: 334 nm); assay type: nucleic-acid assay; conditions: Bos taurus; how it was run: as §3
HT-29 [15] = assay: Induction of apoptosis in human HT-29 cells after 24 hrs by annexin-V-PE/7-AAD staining-based flow cytometry; assay type: functional, cell-based; how it was run: as §1
HT-29 [16] = assay: Cell cycle arrest in human HT-29 cells assessed as accumulation at S phase at 10 uM after 24 hrs by propidium iodide staining-based flow cytometric method (reference value: 17.2 +/- 1.2%); assay type: functional
HT-29 [17] = assay: Cell cycle arrest in human HT-29 cells assessed as accumulation at G1 phase at 30 uM after 24 hrs by propidium iodide staining-based flow cytometric method (reference value: 46.1 +/- 2.1%); assay type: functional
HT-29 [18] = assay: Cell cycle arrest in human HT-29 cells assessed as accumulation at G2/M phase at 30 uM after 24 hrs by propidium iodide staining-based flow cytometric method (reference value: 32.5 +/- 2.3%); assay type: functional
HT-29 [19] = assay: Cell cycle arrest in human HT-29 cells assessed as accumulation at sub-G1 phase at 10 uM after 24 hrs by propidium iodide staining-based flow cytometric method (reference value: 3.5 +/- 0.7%); assay type: functional
HT-29 [20] = assay: Cell cycle arrest in human HT-29 cells assessed as accumulation at S phase at 30 uM after 24 hrs by propidium iodide staining-based flow cytometric method (reference value: 17.2 +/- 1.2%); assay type: functional
Calf thymus DNA [21] = assay: Binding affinity to calf thymus DNA by fluorescence spectra analysis; assay type: nucleic-acid assay; conditions: Bos taurus; how it was run: as §2
Calf thymus DNA [22] = assay: Binding affinity to calf thymus DNA assessed as hyperchromicity at 100 uM after 10 mins by UV-visible absorption assay relative to control; assay type: nucleic-acid assay; conditions: Bos taurus; how it was run: as §3
[23] = Binding affinity to DNA (unknown origin)
HT-29 [24] = assay: Cell cycle arrest in human HT-29 cells assessed as accumulation at S phase at 1.25 nM after 24 hrs by propidium iodide staining-based flow cytometric method (reference value: 17.2 +/- 1.2%)
HT-29 [25] = assay: Cell cycle arrest in human HT-29 cells assessed as accumulation at G2/M phase at 1.25 nM after 24 hrs by propidium iodide staining-based flow cytometric method (reference value: 32.5 +/- 2.3%)
HT-29 [26] = assay: Cell cycle arrest in human HT-29 cells assessed as accumulation at G1 phase at 1.25 nM after 24 hrs by propidium iodide staining-based flow cytometric method (reference value: 46.1 +/- 2.1%)
HT-29 [27] = assay: Cell cycle arrest in human HT-29 cells assessed as accumulation at sub-G1 phase at 1.25 nM after 24 hrs by propidium iodide staining-based flow cytometric method (reference value: 3.5 +/- 0.7%)

SMILES | GI50 (NCI-H460) | GI50 (786-0) | GI50 (OVCAR-3) | GI50 (U-251) | GI50 (MCF7) | GI50 (HT-29 [1]) | GI50 (K562) | GI50 at 48 h [2] | GI50 (NCI/ADR-RES) | also measured
O=C1CS/C(=N/N=C/c2c[nH]c3ccc(Br)cc23)N1c1cccc2ccccc12 | > 100 µM | 29.1 µM | 5.12 µM | 48.8 µM | 6.06 µM | 27.3 µM | > 100 µM | 6.23 µM | 12.4 µM | 
S=C(NCCc1ccccc1)N/N=C/c1c[nH]c2ccc(Br)cc12 | 8.48 µM | 7.58 µM | 8.22 µM | 7.49 µM | 6.81 µM | 7.87 µM | 2.12 µM | 7.85 µM | 7.14 µM | 
COc1cc(NS(C)(=O)=O)ccc1Nc1c2ccccc2nc2ccccc12 |  |  |  |  |  |  |  |  |  | inhibition [3]: Active
Cc1ccc(N2C(=O)CS/C2=N/N=C/c2c[nH]c3ccccc23)cc1 | > 100 µM | 79.1 µM | > 100 µM | 90.2 µM | > 100 µM | > 100 µM | > 100 µM | > 100 µM | > 100 µM | 
Cc1ccc(N2C(=O)CS/C2=N/N=C/c2c[nH]c3ccc(Br)cc23)cc1 | 96.6 µM | 39.9 µM | 98.5 µM | 54.7 µM | 59.5 µM | > 100 µM | 0.01 µM | 54 µM | 64.6 µM | 
S=C(N/N=C/c1c[nH]c2ccc(Br)cc12)Nc1cccc2ccccc12 | 6.99 µM | 6.56 µM | 1.6 µM | 7.32 µM | 0.95 µM | 6.56 µM | 5.29 µM | 6.15 µM | 6.18 µM | 
S=C(N/N=C/c1c2ccccc2nc2ccccc12)Nc1cccc2ccccc12 |  |  |  |  |  |  |  |  |  | Kb [23]: 8.47 ×10⁵ /M
COc1cc2c(c(OC)c1OC)-c1ccc(OC)c(=O)cc1[C@@H](NC(C)=O)CC2 [COLCHICINE] |  |  |  |  |  |  |  |  |  | Activity (HT-29 [24]): 5.9%; Activity (HT-29 [25]): 76%; Activity (HT-29 [26]): 14.6%; Activity (HT-29 [27]): 3.5%

The next lines start with results.

GI50 (NCI-H460) | GI50 (786-0) | GI50 (OVCAR-3) | GI50 (U-251) | GI50 (MCF7) | GI50 (HT-29 [1]) | GI50 (K562) | SMILES | GI50 at 48 h [2] | GI50 (NCI/ADR-RES) | also measured
0.09 µM | 0.11 µM | 0.22 µM | 0.14 µM | 0.07 µM | 0.23 µM | 0.93 µM | COc1cccc2c1C(=O)c1c(O)c3c(c(O)c1C2=O)C[C@@](O)(C(=O)CO)C[C@@H]3O[C@H]1C[C@H](N)[C@H](O)[C@H](C)O1 [DOXORUBICIN] | 0.2 µM | 0.77 µM | 
> 100 µM | 76.3 µM | > 100 µM | 77.9 µM | 15.5 µM | > 100 µM | 0.17 µM | S=C(NCCc1ccccc1)N/N=C/c1c[nH]c2ccccc12 | > 100 µM | 38.7 µM | 
0.38 µM | 0.25 µM | 0.21 µM | 0.92 µM | 0.25 µM | 0.01 µM | 0.01 µM | S=C(N/N=C/c1c[nH]c2ccccc12)Nc1cccc2ccccc12 | 0.59 µM | 6.48 µM | Activity (HT-29 [4]): 66.2%; Activity (HT-29 [5]): 10.7%; Activity (HT-29 [6]): 4.8%; Activity (HT-29 [7]): 12.6%; Activity (HT-29 [8]): 80.5%; Activity (HT-29 [9]): 2%; Activity (Calf thymus DNA [10]): Active; Activity (HT-29 [11]): 6.8%; Activity (HT-29 [12]): 26.7%; Kb (Calf thymus DNA [13]): 4.3 ×10⁴ /M; Activity (Calf thymus DNA [14]): 334 nm; Activity (HT-29 [15]): Dose-dependent effect; Activity (HT-29 [16]): 5.5%; Activity (HT-29 [17]): 34.9%; Activity (HT-29 [18]): 53.1%; Activity (HT-29 [19]): 1.6%; Activity (HT-29 [20]): 7.3%; KSV (Calf thymus DNA [21]): 1.19 ×10³ /M; inhibition [3]: Active; Activity (Calf thymus DNA [22]): 13%
11.7 µM | 3.99 µM | 3.88 µM | 8.11 µM | 2.52 µM | 1.45 µM | 0.16 µM | Cc1ccc(NC(=S)N/N=C/c2c[nH]c3ccccc23)cc1 | 0.99 µM | 1.46 µM | 
> 100 µM | 62.1 µM | 25.7 µM | 72.5 µM | 34.9 µM | 96.9 µM | > 100 µM | O=C1CS/C(=N/N=C/c2c[nH]c3ccccc23)N1c1cccc2ccccc12 | 63 µM | 38.6 µM | 
